# Data as given in the M2OR odorant receptor database.
# Molecular target: T1, UniProt Q7TRW1
# T1 sequence (whole entry): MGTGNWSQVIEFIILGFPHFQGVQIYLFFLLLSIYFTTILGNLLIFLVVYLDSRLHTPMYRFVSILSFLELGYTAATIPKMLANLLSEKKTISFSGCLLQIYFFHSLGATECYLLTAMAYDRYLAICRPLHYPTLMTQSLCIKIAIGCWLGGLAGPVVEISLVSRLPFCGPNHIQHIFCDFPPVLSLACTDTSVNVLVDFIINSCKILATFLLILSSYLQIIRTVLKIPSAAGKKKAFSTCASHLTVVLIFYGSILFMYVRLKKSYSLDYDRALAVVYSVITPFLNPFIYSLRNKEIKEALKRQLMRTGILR
# Conditions: stereoisomer not certain
# In short: (§1)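 Values were gathered from published papers (main text and supplementary material), with extra details requested from the original authors when needed, and checked for typos and inconsistencies. Each receptor–molecule pair is called responsive (active) if the original authors judged the measured signal statistically different from baseline, and non-responsive (inactive) otherwise. Assay methods varied by source, often transient mammalian cell-line luciferase assays. Recorded details include cell line, G-protein, co-transfected protein and tags.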
row,Structure (SMILES),odorant receptor agonist call
1,CCC1CCC(=O)O1 (stereo not drawn),inactive
2,C=CCOC(=O)Cc1ccccc1,inactive
3,C=CCc1ccccc1,active
4,O=c1cc(O)c2ccccc2o1,inactive

# Molecular target: T2, UniProt Q7TRX0
# T2 sequence (whole entry): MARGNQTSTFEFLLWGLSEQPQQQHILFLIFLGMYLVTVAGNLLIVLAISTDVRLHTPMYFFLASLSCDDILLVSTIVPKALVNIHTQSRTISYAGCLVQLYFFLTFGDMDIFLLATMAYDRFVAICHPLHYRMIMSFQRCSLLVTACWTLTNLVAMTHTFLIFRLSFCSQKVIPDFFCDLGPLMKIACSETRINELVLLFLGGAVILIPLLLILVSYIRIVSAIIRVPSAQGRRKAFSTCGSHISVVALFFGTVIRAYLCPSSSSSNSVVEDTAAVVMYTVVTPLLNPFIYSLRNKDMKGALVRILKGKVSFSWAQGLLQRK
# Conditions: stereoisomer not certain
# In short: as §1
row,Structure (SMILES),odorant receptor agonist call
1,O=CC=Cc1ccccc1,inactive
2,Oc1ccccc1Br,inactive
3,OCc1ccc2c(c1)OCO2,inactive
4,CSSC,inactive
5,C=CCOC(=O)Cc1ccccc1,inactive
6,Cc1ccc(OC(=O)Cc2ccccc2)cc1,inactive
7,C=C(C)C1CC=C(C=O)CC1 (stereo not drawn),inactive
8,CCCCCCC(Br)C(=O)O (stereo not drawn),inactive
9,O=Cc1ccccc1,inactive
10,O=Cc1ccc2c(c1)OCO2,inactive
11,COc1ccc(C=O)cc1,inactive
12,CC(C=O)Cc1ccc2c(c1)OCO2 (stereo not drawn),inactive
13,CCCCC(Br)C(=O)O (stereo not drawn),inactive
14,O=c1cc(O)c2ccccc2o1,inactive
